Assay results as given in ChEMBL document CHEMBL3627626, “6-Substituted Pyrrolo[2,3-d]pyrimidine Thienoyl Regioisomers as Targeted Antifolates for Folate Receptor α and the Proton-Coupled Folate Transporter in Human Tumors” (J Med Chem, 2015).
pIC50, pKi: −log10 of the molar value. Calls of active or inactive are those of the source. The rule behind the calls is not given here.

Legend:
[1] = system: SK-OV-3; assay: Antitumor activity against human SKOV3 cells expressing RFC/PCFT/FRalpha xenografted in folate-deficient diet fed NCR SCID mouse assessed as tumor growth inhibition at 16 mg/kg, iv administered every 4 days on day 3, 7, 11 measured on day 21 relative to control; type: functional
Procedure, shortened: (§1)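 Ten-week-old female NCR SCID mice, fed a folate-deficient or standard folate-replete diet, were implanted subcutaneously and bilaterally with SKOV3 tumour fragments. Randomised at 5 mice/group. Dosed intravenously, 0.2 mL per injection, in 5% ethanol/1% Tween-80/0.5% NaHCO3 in water at pH 6.5, on days 3, 7 and 11. Tumours measured twice weekly and mice weighed daily. T/C taken on day 21; growth delay and log cell kill also reported.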

[2] = system: SK-OV-3; assay: Antitumor activity against human SKOV3 cells expressing RFC/PCFT/FRalpha xenografted in folate-replete diet fed NCR SCID mouse assessed as tumor growth inhibition at 16 mg/kg, iv administered every 4 days on day 3, 7, 11 measured on day 21 relative to control; type: functional; procedure, shortened: as §1
[3] = system: Mus musculus; assay: Toxicity in folate-replete diet fed NCR SCID mouse xenografted with human SKOV3 cells expressing RFC/PCFT/FRalpha assessed as body weight loss at 16 mg/kg, iv administered every 4 days on day 3, 7, 11; type: organism-based, SK-OV-3; conditions: in vivo, 96 h
[4] = system: RT16; assay: Selectivity ratio of IC50 for human RFC expressed in Chinese hamster PC43-10 cells assessed as cell growth inhibition to IC50 for human FRalpha expressed in Chinese hamster RT16 cells assessed as cell growth inhibition; type: cell-based
[5] = system: PC43-10; assay: Selectivity ratio of IC50 for human RFC expressed in Chinese hamster PC43-10 cells assessed as cell growth inhibition to IC50 for human PCFT expressed in Chinese hamster R2/PCFT4 cells assessed as cell growth inhibition; type: cell-based
[6] = system: SK-OV-3; assay: Antiproliferative activity against human SKOV3 cells after 96 hrs by CellTiter-Blue assay in presence of 200 nM folic acid; type: functional, cell-based; conditions: SK-OV-3, 96 h
Procedure, shortened: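 IGROV1 and SKOV3 cells plated at ~2500–5000 cells/well in folate-free RPMI 1640 with 10% dialyzed FBS, antibiotics and 2 nM LCV, over a range of drug concentrations, ±200 nM folic acid in parallel. Incubated up to 96 h. Viability read by Cell Titer Blue fluorescence (ex 560/em 590 nm).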

[7] = molecular target: Folate receptor beta (Homo sapiens) (UniProt P14207); assay: Displacement of [3H]-folic acid from human FRbeta expressed in Chinese hamster D4 cells after 15 mins relative to folic acid; type: cell-based
Chain of Folate receptor beta (Homo sapiens) (P14207 17-230 limits assumed): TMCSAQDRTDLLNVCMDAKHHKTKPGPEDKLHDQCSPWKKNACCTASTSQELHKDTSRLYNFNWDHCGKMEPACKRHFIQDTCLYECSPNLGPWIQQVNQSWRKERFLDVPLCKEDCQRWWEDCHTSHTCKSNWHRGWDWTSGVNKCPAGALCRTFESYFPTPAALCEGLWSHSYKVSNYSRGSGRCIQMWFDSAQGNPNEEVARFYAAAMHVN
Procedure, shortened: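 Competitive binding to surface folate receptor on RT16 (FRα) or D4 (FRβ) CHO cells. Cells were acid-washed (pH 3.5) to strip bound folate, then incubated in HEPES-buffered saline pH 7.4 with 50 nM [3H]folic acid plus unlabeled ligand (0–1000 nM) for 15 min at 0 °C. Bound label was normalised to protein. Affinity is the inverse molar ratio for 50% displacement, with folic acid set to 1. Mean of 4–10 experiments ±SE.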

[8] = molecular target: T1, Proton-coupled folate transporter (Homo sapiens) (UniProt Q96NT5); assay: Binding affinity to human PCFT expressed in Chinese hamster R2/PCFT4 cells assessed as increase in intracellular drug transport at 0.5 uM at 37 degC at pH 5.5 measured over 5 mins in presence of AGF94; type: cell-based
T1 sequence (whole entry): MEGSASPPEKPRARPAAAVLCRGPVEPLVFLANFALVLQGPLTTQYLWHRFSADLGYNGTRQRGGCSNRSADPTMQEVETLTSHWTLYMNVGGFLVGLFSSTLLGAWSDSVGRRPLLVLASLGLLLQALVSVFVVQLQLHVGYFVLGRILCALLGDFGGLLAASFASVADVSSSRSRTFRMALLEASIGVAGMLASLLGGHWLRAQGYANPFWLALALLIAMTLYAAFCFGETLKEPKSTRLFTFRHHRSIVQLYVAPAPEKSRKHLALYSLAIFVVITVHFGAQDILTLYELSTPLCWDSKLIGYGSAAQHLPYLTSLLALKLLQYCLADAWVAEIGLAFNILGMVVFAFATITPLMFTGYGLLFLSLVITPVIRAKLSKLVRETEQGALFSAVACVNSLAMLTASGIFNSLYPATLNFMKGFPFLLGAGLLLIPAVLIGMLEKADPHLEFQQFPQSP

[9] = molecular target: T1, Proton-coupled folate transporter (Homo sapiens); assay: Binding affinity to human PCFT expressed in Chinese hamster R2/PCFT4 cells assessed as intracellular drug transport rate at 37 degC at pH 6.8 measured over 2 mins by Lineweaver-Burk plot analysis; type: cell-based
Procedure, shortened: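 R2/PCFT4 CHO cells were grown as monolayers, transferred to spinner flasks, and used as suspensions (5–10 × 10⁷ cells). Uptake was quenched with ice-cold DPBS and cells were NaOH-solubilized. Results are pmol/mg protein; Kt and Vmax come from Lineweaver–Burke plots.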

[10] = molecular target: T2, Trifunctional purine biosynthetic protein adenosine-3 (Homo sapiens, UniProt P22102); assay: Inhibition of human recombinant His-tagged GARFTase assessed as formation of 5,8-dideazafolate from 10-formyl-5,80-dideazafolic acid measured every 15 secs over 20 mins by spectrophotometric analysis
T2 sequence (P22102 whole entry): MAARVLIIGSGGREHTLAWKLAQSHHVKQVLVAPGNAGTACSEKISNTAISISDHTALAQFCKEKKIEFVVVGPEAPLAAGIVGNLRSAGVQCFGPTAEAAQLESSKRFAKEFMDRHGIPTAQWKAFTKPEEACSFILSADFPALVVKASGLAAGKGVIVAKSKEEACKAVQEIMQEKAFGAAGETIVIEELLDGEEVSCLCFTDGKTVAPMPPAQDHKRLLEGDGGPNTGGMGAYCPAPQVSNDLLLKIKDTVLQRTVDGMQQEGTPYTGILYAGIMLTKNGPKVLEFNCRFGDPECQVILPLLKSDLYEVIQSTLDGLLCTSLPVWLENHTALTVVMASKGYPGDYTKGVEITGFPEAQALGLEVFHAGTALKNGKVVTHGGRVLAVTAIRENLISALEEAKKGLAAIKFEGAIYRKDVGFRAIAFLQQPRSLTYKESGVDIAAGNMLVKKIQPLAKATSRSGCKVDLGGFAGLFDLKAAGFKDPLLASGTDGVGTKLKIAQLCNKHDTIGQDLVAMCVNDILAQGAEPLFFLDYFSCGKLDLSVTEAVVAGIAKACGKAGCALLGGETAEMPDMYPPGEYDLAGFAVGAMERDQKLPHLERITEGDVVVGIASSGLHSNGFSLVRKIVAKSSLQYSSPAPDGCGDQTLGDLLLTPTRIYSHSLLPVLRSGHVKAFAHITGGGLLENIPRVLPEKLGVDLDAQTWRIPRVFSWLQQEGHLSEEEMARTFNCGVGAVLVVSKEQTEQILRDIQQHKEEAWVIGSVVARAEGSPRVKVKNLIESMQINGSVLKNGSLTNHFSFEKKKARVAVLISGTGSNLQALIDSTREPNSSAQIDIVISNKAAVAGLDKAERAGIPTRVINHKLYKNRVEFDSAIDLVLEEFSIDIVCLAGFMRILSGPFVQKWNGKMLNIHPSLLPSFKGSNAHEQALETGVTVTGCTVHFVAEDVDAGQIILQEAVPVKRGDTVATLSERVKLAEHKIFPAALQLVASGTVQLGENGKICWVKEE

With `Nc1nc2[nH]c(CCCc3cc(C(=O)N[C@@H](CCC(=O)O)C(=O)O)cs3)cc2c(=O)[nH]1` the T/C [1] was 15%, the T/C [2] was 69% and the Activity [3] was “Non-toxic”. The Ratio IC50 [4] was 610, the Ratio IC50 [5] was 29 and the pIC50 [6] was 7.12. For the same molecule, the Activity [7] was 35%, the Activity [8] was “inactive” and the K [9] was 0.17 µM. For the same molecule, the pKi [10] was 8.04.
